Source: ChEMBL document CHEMBL4043109, “Dual inhibitors of the human blood-brain barrier drug efflux transporters P-glycoprotein and ABCG2 based on the antiviral azidothymidine” (Bioorg Med Chem, 2017)
pIC50: −log10 of the molar value. Values belong to the compound of their own block, whether it stands above or below them. Active and inactive are the calls of the source. No cut-off for these calls is given here.

Key:
[1] = Inhibition of P-gp in human MCF7/DX1 cells assessed as increase in calcein-AM accumulation incubated for 10 mins by flow cytometry; format: cell-based; settings: MCF7/DX1, 10 min
How it was run: (§1)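 MCF-7/DX1 cells (125,000, in suspension) were incubated at 37 °C for 10 min in BME containing 0.5 μM calcein-AM (final) plus increasing compound concentrations, with DMSO held at 5%. GF120918 1 μM served as positive control. IC50 was taken from mean fluorescence; triplicate.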

[2] = target: T1, Broad substrate specificity ATP-binding cassette transporter ABCG2 (Homo sapiens, UniProt Q9UNQ0); assay: Inhibition of ABCG2 in human MCF7/FLV1000 cells assessed as increase in mitoxantrone accumulation incubated for 30 mins by flow cytometry
T1 sequence (Q9UNQ0 whole entry): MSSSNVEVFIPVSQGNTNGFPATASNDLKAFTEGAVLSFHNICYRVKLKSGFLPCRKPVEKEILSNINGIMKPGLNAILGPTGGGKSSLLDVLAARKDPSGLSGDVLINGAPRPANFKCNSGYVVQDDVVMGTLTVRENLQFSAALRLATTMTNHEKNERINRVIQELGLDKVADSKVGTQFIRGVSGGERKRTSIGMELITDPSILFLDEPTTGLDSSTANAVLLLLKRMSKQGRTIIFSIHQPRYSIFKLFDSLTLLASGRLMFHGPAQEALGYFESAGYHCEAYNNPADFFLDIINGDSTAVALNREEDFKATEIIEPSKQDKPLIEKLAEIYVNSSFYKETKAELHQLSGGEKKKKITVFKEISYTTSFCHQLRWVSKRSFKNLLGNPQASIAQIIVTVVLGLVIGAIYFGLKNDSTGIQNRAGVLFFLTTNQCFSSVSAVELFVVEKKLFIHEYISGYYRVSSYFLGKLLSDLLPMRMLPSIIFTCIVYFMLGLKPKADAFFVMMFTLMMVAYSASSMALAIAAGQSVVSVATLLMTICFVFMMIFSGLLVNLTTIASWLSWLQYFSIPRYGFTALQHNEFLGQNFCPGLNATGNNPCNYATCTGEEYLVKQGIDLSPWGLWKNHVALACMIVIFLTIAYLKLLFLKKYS

[3] = Cytotoxicity in human MCF-7 FLV1000 cells assessed as cell viability at […] uM incubated for 24 hrs by MTT assay; format: cell-based; settings: read-out: Activity
[4] = target: ATP-dependent translocase ABCB1 (Homo sapiens, UniProt P08183); assay: Inhibition of human MDR1 expressed in Sf9 cell membranes assessed as reduction in [125I]-IAAP binding incubated for 20 mins under UV light irradiation and measured after 30 mins by densitometry based photo-affinity labeling assay
Chain of ATP-dependent translocase ABCB1 (P08183 whole entry): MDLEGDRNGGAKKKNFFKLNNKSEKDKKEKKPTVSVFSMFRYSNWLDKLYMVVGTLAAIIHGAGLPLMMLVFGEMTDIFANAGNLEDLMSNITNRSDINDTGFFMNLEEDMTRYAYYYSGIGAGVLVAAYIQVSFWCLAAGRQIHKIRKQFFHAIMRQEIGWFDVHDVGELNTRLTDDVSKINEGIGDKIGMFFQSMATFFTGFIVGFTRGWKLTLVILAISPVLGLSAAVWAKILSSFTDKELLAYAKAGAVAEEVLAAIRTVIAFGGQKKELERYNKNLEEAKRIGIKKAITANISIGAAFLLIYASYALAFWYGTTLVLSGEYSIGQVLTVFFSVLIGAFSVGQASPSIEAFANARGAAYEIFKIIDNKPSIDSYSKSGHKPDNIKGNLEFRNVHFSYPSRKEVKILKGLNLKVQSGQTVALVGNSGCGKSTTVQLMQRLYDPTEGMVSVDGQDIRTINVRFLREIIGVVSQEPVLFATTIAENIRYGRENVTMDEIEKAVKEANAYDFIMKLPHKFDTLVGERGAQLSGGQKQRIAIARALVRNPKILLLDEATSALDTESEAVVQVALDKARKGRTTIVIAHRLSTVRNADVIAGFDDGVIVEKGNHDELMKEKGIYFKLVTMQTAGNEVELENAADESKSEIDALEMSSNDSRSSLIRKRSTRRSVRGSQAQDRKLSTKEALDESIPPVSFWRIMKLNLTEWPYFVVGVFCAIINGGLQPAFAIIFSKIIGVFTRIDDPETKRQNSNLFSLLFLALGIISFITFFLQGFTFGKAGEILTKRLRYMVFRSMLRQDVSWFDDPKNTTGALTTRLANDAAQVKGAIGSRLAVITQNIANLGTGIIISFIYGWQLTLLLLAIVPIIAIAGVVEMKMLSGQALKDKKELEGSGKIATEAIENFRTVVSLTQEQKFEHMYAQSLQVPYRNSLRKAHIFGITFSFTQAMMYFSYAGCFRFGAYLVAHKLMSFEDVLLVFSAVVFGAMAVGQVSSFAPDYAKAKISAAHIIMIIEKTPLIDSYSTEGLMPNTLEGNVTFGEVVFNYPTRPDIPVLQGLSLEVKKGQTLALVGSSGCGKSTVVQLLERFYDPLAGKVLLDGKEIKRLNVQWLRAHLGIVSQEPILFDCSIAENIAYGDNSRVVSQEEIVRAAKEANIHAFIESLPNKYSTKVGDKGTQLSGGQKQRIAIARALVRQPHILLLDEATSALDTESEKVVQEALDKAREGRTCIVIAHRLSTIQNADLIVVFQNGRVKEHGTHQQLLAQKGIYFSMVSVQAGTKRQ
How it was run: (§2)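 Crude Sf9 membranes, from baculovirus infection expressing P-gp (25 µg) or ABCG2 (40 µg), were preincubated 10 min at room temperature in the dark. Buffer was 50 mM Tris pH 7.5 with 1% aprotinin, 1 mM DTT and 2 mM AEBSF. Additions were compound (in DMSO) and [125I]-IAAP, ~2200 Ci/mmol. Controls were 2.5% DMSO and GF120918 (10 µM for P-gp, 20 µM for ABCG2). Samples were UV-irradiated at 365 nm for 20 min on ice, then held 30 min in Laemmli buffer. Bands were resolved on 7.5% SDS-PAGE, autoradiographed and quantified as % of DMSO control to give IC50.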

[5] = Cytotoxicity in human MCF7/DX1 cells assessed as cell viability at 2.3 uM incubated for 24 hrs by MTT assay; format: cell-based; settings: read-out: Activity
How it was run: (§3)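 MTT viability assay on MCF-7/FLV1000 (ABCG2-overexpressing, grown with 1000 nM flavopiridol) and MCF-7/DX1 (P-gp-overexpressing, grown with 1 μM doxorubicin) cells. Cells were exposed for 24 h to increasing dimer concentrations. Viability is the absorbance of treated cells relative to untreated cells.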

[6] = target: T1, Broad substrate specificity ATP-binding cassette transporter ABCG2; assay: Inhibition of human ABCG2 expressed in Sf9 cell membranes assessed as reduction in [125I]-IAAP binding incubated for 20 mins under UV light irradiation and measured after 30 mins by densitometry based photo-affinity labeling assay; how it was run: as §2
[7] = target: T1, Broad substrate specificity ATP-binding cassette transporter ABCG2; assay: Inhibition of ABCG2 in human MCF7/FLV1000 cells assessed as increase in mitoxantrone accumulation at 200 uM incubated for 30 mins by flow cytometry; settings: 0.5 h
Homo sapiens [8] = species: Homo sapiens; assay: Inhibition of P-gp in human MCF7/DX1 cells assessed as increase in calcein-AM accumulation at 400 uM incubated for 10 mins by flow cytometry; format: cell-based; how it was run: as §1
[9] = Cytotoxicity in human MCF-7 FLV1000 cells assessed as cell viability at 40 uM incubated for 24 hrs by MTT assay; format: cell-based; settings: read-out: Activity; how it was run: as §3
[10] = Cytotoxicity in human MCF7/DX1 cells assessed as cell viability at 2 uM incubated for 24 hrs by MTT assay; format: cell-based; settings: read-out: Activity; how it was run: as §3
[11] = target: T1, Broad substrate specificity ATP-binding cassette transporter ABCG2; assay: Inhibition of ABCG2 in human MCF7/FLV1000 cells assessed as increase in mitoxantrone accumulation at 400 uM incubated for 30 mins by flow cytometry; settings: 0.5 h
Homo sapiens [12] = species: Homo sapiens; assay: Inhibition of P-gp in human MCF7/DX1 cells assessed as increase in calcein-AM accumulation at 500 uM incubated for 10 mins by flow cytometry; format: cell-based; how it was run: as §1

pIC50 [1]: 4.95
Structure (SMILES): Cc1cn([C@H]2C[C@H](N=[N+]=[N-])[C@@H](COC(=O)CCCCCCCCC(=O)OC[C@H]3O[C@@H](n4cc(C)c(=O)[nH]c4=O)C[C@@H]3N=[N+]=[N-])O2)c(=O)[nH]c1=O
pIC50 [2]: 4.55

pIC50 [4]: 5.03 | inhibition (INH) ([4]; human, 20 min): Dose-dependent effect | pIC50 [1]: 5.64 | pIC50 [6]: 5.37 | inhibition (INH) ([6]; human, 20 min): Dose-dependent effect
Structure (SMILES): Cc1cn([C@H]2C[C@H](N=[N+]=[N-])[C@@H](COC(=O)CCCCCCCCCCC(=O)OC[C@H]3O[C@@H](n4cc(C)c(=O)[nH]c4=O)C[C@@H]3N=[N+]=[N-])O2)c(=O)[nH]c1=O
viability at 24 h, 11.5 µM [3]: > 95% | viability at 24 h, 2.3 µM [5]: > 95% | pIC50 [2]: 4.94

pIC50 [1]: < 3.70
Structure (SMILES): Cc1cn([C@H]2C[C@H](N=[N+]=[N-])[C@@H](COC(=O)CCCCCC(=O)OC[C@H]3O[C@@H](n4cc(C)c(=O)[nH]c4=O)C[C@@H]3N=[N+]=[N-])O2)c(=O)[nH]c1=O
inhibition (INH) [7]: Not Active

The remaining lines, values behind:

Structure (SMILES): Cc1cn([C@H]2C[C@H](N=[N+]=[N-])[C@@H](COC(=O)CCC(=O)OC[C@H]3O[C@@H](n4cc(C)c(=O)[nH]c4=O)C[C@@H]3N=[N+]=[N-])O2)c(=O)[nH]c1=O
inhibition (INH) [7]: Not Active | inhibition (Homo sapiens [8]): inactive

Structure (SMILES): Cc1cn([C@H]2C[C@H](N=[N+]=[N-])[C@@H](COC(=O)CCCCCCCCCCCCC(=O)OC[C@H]3O[C@@H](n4cc(C)c(=O)[nH]c4=O)C[C@@H]3N=[N+]=[N-])O2)c(=O)[nH]c1=O
viability at 24 h, 13.3 µM [3]: > 95% | pIC50 [1]: 5.70 | viability at 24 h, 40 µM [9]: 60% | pIC50 [2]: 4.88 | viability at 24 h, 2 µM [10]: > 95%

Structure (SMILES): Cc1cn([C@H]2C[C@H](N=[N+]=[N-])[C@@H](CO)O2)c(=O)[nH]c1=O [ZIDOVUDINE]
inhibition (INH) [11]: Not Active | inhibition (Homo sapiens [12]): inactive
